# Results reported in ChEMBL document CHEMBL3244161, “Azabicycloalkanes as analgetics. 3. Structure-activity relationships of 1-phenyl-6-azabicyclo[3.2.1]octanes and absolute stereochemistry of (+)-1-(3-hydroxyphenyl)-6-methyl-6-azabicyclo[3.2.1]octane and its 7-endo-methyl derivative” (J Med Chem, 1977).
# Activity calls are given as the source filed them. No cut-off for these calls is given here.
# Key:
# [1] = tested on: Mus musculus; assay: Analgesic activity in mouse assessed as inhibition of AcOH-induced writhing up to 22.5 mg/kg, sc; format: functional, organism-based; set-up: dose 22.5 mg/kg
# [2] = (§1) Acute toxicity in sc dosed mouse; format: organism-based; details: in vivo
# [3] = tested on: Rhesus monkey; assay: Narcotic antagonist activity in morphine-dependent rhesus monkey assessed as mild to moderate abstinence at 5 to 20 mg/kg; format: functional, organism-based; details: Macaca mulatta
# Outline: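 Compound given to nonwithdrawn morphine-dependent monkeys; scored as precipitation of abstinence syndrome, with severity graded from mild to severe over the stated dose range.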
# [4] = tested on: Mus musculus; assay: Analgesic activity in sc dosed mouse by hot-plate method; format: functional
# [5] = tested on: Rhesus monkey; assay: Suppression of abstinence syndrome in morphine-dependent rhesus monkey at 10 mg/kg; format: functional, organism-based; set-up: dose 10 mg/kg; details: Macaca mulatta
# [6] = tested on: Oryctolagus cuniculus; assay: Narcotic antagonist activity in rabbit assessed as inhibition of morphine-induced respiratory depression at 5 mg/kg, iv; format: functional
# Outline: (§2)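 Rabbits given test compound iv; read-out is antagonism of morphine-induced respiratory depression; expressed as AD50 in mg/kg or as % antagonism at a fixed dose.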
# [7] = tested on: Mus musculus; assay: Analgesic activity in sc dosed mouse assessed as inhibition of AcOH-induced writhing; format: functional
# [8] = tested on: Oryctolagus cuniculus; assay: Narcotic antagonist activity in iv dosed rabbit assessed as inhibition of morphine-induced respiratory depression; format: functional; outline: as §2
# [9] = tested on: Mus musculus; assay: Analgesic activity in mouse assessed as inhibition of AcOH-induced writhing up to 10 mg/kg, sc; format: functional, organism-based; set-up: dose 10 mg/kg
# [10] = tested on: Oryctolagus cuniculus; assay: Narcotic antagonist activity in rabbit assessed as inhibition of morphine-induced respiratory depression up to 1 mg/kg, iv; format: functional, organism-based; set-up: dose 1 mg/kg; outline: as §2
# [11] = tested on: Mus musculus; assay: as §1; format: organism-based; details: in vivo
# [12] = tested on: Mus musculus; assay: Analgesic activity in sc dosed mouse assessed as time duration of activity by hot-plate method; format: functional
# [13] = tested on: Rhesus monkey; assay: Suppression of abstinence syndrome in morphine-dependent rhesus monkey at 8 mg/kg; format: functional, organism-based; set-up: dose 8 mg/kg; details: Macaca mulatta
# [14] = tested on: Mus musculus; assay: Analgesic activity in mouse by hot-plate method up to 100 mg/kg, sc; format: functional, organism-based; set-up: dose 100 mg/kg
# [15] = tested on: Rhesus monkey; assay: Suppression of abstinence syndrome in morphine-dependent rhesus monkey at 5 mg/kg; format: functional, organism-based; set-up: dose 5 mg/kg; details: Macaca mulatta
# [16] = Mus musculus, sc, read-out: ED50
SMILES,Activity [1],LD50 [2],"ED50 [7, 16]",other results
COc1cccc(C23CCCC(C2)NC3)c1.O=C(O)C(=O)O (racemic),inactive,> 100 mg/kg,,
CN1C[C@@]2(c3cccc(O)c3)CCC[C@@H]1C2,inactive,156 mg/kg,,"Activity [3]: Active; ED50 [4, 16]: 20 mg/kg; Activity [5]: inactive; inhibition in vivo at 5 mg/kg [6]: 41%"
CC(C)=CCN1CCC2(C)c3cc(O)ccc3CC1C2C.Cl (centres undefined) [PENTAZOCINE HYDROCHLORIDE],,190 mg/kg,4.5 mg/kg,"ED50 [4, 16]: 12.3 mg/kg; AD50 [8]: 1.5 mg/kg"
Br.CC1N(C)C2CCCC1(c1cc(O)cc(O)c1)C2 (racemic),inactive,> 100 mg/kg,,
Cl.Oc1cccc(C23CCCC(C2)N(CC2CC2)C3)c1 (racemic),,> 100 mg/kg,30 mg/kg,AD50 [8]: 1.8 mg/kg
Cl.Oc1cccc(C23CCCC(C2)N(CC2CCC2)C3)c1 (racemic),,> 30 mg/kg,,Activity [9]: inactive; AD50 [8]: 3.5 mg/kg
CCCCCCN1C2CCCC(c3cccc(O)c3)(C2)C1C.Cl (racemic),,25.4 mg/kg,0.27 mg/kg,inhibition [10]: inactive
Br.COc1cccc(C23CCCC(C2)NC3C)c1 (racemic),inactive,> 100 mg/kg,,
CC1C2CCCC1(c1cccc(O)c1)CN2C (racemic; 13) [listing 1 of 2 here],,,,Activity [9]: inactive
Cl.O=C(CCN1CC2(c3cccc(O)c3)CCCC1C2)c1ccccc1 (racemic),,184 mg/kg,10.1 mg/kg,
Br.CCCCCC(=O)Oc1cccc(C23CCCC(C2)N(C)C3C)c1 (racemic),,156 mg/kg,12.3 mg/kg,
Br.CCC1N(C)C2CCCC1(c1cccc(OC(C)=O)c1)C2 (racemic),,55.1 mg/kg,10.1 mg/kg,"ED50 [4, 16]: 9.9 mg/kg"
CCCCCCN1CC2(c3cccc(O)c3)CCCC1C2.Cl (racemic),,> 100 mg/kg,17.5 mg/kg,
O=C(O)C(=O)O.c1ccc(CCN2CC3(c4ccccc4)CCCC2C3)cc1 (racemic),inactive,> 100 mg/kg,,
Br.CC1NC2CCCC1(c1cccc(O)c1)C2 (racemic),inactive,> 100 mg/kg,,
Cl.O=C(CCCN1CC2(c3cccc(O)c3)CCCC1C2)c1ccc(F)cc1 (racemic),,> 100 mg/kg,2 mg/kg,
C/C=C\N1CC[C@]23CCCC[C@H]2[C@H]1Cc1ccc(O)cc13.Cl,,,,AD50 [8]: 0.014 mg/kg
CC(=O)Oc1cccc(C23CCCC(C2)N(C)C3C)c1.Cl (racemic),,123 mg/kg,,"ED50 [4, 16]: 3.5 mg/kg; ED50 [7]: 2.9 mg/kg"
Br.CC1N(C)C2CCCC1(c1cccc(OC(=O)c3cccnc3)c1)C2 (racemic),,184 mg/kg,5.5 mg/kg,
C=CCN1CC2(c3ccccc3)CCCC1C2.O=C(O)C(=O)O (racemic),inactive,> 100 mg/kg,,AD50 [8]: 2.2 mg/kg
C=CCN1CC2(c3cccc(O)c3)CCCC1C2.Cl (racemic),inactive,> 100 mg/kg,,AD50 [8]: 1.7 mg/kg
CCCCN1C2CCCC(c3cccc(O)c3)(C2)C1C.Cl (racemic),,> 30 mg/kg,,Activity [9]: inactive

SMILES,Activity [1],LD50 [2],"ED50 [7, 16]",other results
CC1C2CCCC1(c1cccc(O)c1)CN2C (racemic; 15) [listing 1 of 2 here],,,,AD50 [8]: 0.18 mg/kg
Br.CC1N(C)C2CCCC1(c1cccc(O)c1)C2 (racemic; 9),,,4.9 mg/kg,LD50 [11]: 113.5 mg/kg
CCCCCN1C2CCCC(c3cccc(O)c3)(C2)C1C.Cl (racemic),,36.7 mg/kg,1.5 mg/kg,inhibition [6]: inactive
C=CCN1C2CCCC(c3cccc(O)c3)(C2)C1C.Cl (racemic),,> 30 mg/kg,22.5 mg/kg,AD50 [8]: 0.17 mg/kg
C#CCN1C2CCCC(c3cccc(O)c3)(C2)C1C.Cl (racemic),,> 100 mg/kg,22.5 mg/kg,AD50 [8]: 0.19 mg/kg
CC1C2CCCC1(c1cccc(O)c1)CN2C (racemic; 13) [listing 2 of 2 here],,> 30 mg/kg,,AD50 [8]: 1.1 mg/kg
Br.CCC1N(C)C2CCCC1(c1cccc(O)c1)C2 (racemic),,59.8 mg/kg,8.8 mg/kg,
Cl.O=C(CCCN1CC2(c3cccc(O)c3)CCCC1C2)c1ccccc1 (racemic),,> 100 mg/kg,5.2 mg/kg,
Br.CC1N(C)C2CCCC1(c1cccc(O)c1)C2 (racemic; 8),,113 mg/kg,,"ED50 [4, 16]: 8 mg/kg; ED50 [7]: 4.5 mg/kg; Time [12]: 127 min; AD50 [8]: 2.6 mg/kg"
CCCN1C2CCCC(c3cccc(O)c3)(C2)C1C.Cl (racemic),inactive,> 30 mg/kg,,AD50 [8]: 0.03 mg/kg
Br.CC1C2CCCC1(c1cccc(O)c1)C(C)N2C (racemic; 14),,> 30 mg/kg,,
CN1CC2(c3ccccc3)CCCC1C2.Cl (racemic),,> 30 mg/kg,22.8 mg/kg,
CN1CC2(c3cc(O)cc(O)c3)CCCC1C2 (racemic),inactive,> 225 mg/kg,,
COc1ccc2c3c1O[C@H]1[C@@H](O)C=C[C@H]4[C@@H](C2)N(C)CC[C@@]341.COc1ccc2c3c1O[C@H]1[C@@H](O)C=C[C@H]4[C@@H](C2)N(C)CC[C@@]341.O.O=P(O)(O)O.O=P(O)(O)O [CODEINE PHOSPHATE],,231 mg/kg,9.5 mg/kg,"ED50 [4, 16]: 7.5 mg/kg"
Br.CC1N(C)C2CCCC1(c1ccccc1O)C2 (racemic),inactive,> 100 mg/kg,,
Br.CC1N(C)C2CCCC1(c1ccc(O)c(O)c1)C2 (racemic),,> 10 mg/kg,,Activity [9]: inactive
Br.Oc1cccc(C23CCCC(C2)NC3)c1 (racemic),inactive,> 100 mg/kg,,
CC1C2CCCC1(c1cccc(O)c1)C(C)N2C (racemic; 14),,,,Activity [9]: inactive
Br.CCC(=O)Oc1cccc(C23CCCC(C2)N(C)C3C)c1 (racemic),,114 mg/kg,2.3 mg/kg,"ED50 [4, 16]: 9.9 mg/kg"
"CC(=O)Oc1cccc(C23CCCC(C2)N(C)C3C)c1.Cl (single isomer, unassigned; (+))",,,2.4 mg/kg,ED50 [4]: 3.6 mg/kg; LD50 [11]: 129.5 mg/kg
CC1C2CCCC1(c1cccc(O)c1)CN2C (racemic; 15) [listing 2 of 2 here],,,,Activity [9]: inactive
Br.CC(C)=CCN1C2CCCC(c3cccc(O)c3)(C2)C1C (racemic),,> 30 mg/kg,15 mg/kg,AD50 [8]: 0.086 mg/kg

SMILES,Activity [1],LD50 [2],"ED50 [7, 16]",other results
Cl.O=C(CCN1CC2(c3ccccc3)CCCC1C2)c1ccccc1 (racemic),inactive,> 100 mg/kg,,
C=CCN1CC[C@]23c4c5ccc(O)c4O[C@H]2[C@@H](O)C=C[C@H]3[C@H]1C5.Cl [NALORPHINE HYDROCHLORIDE],,,,AD50 [8]: 0.16 mg/kg
CC1C2CCCC1(c1cccc(O)c1)C(C)N2C (racemic; 16),,,,Activity [9]: inactive
Cl.O=C(CCCN1CC2(c3ccccc3)CCCC1C2)c1ccc(F)cc1 (racemic),,> 200 mg/kg,4.1 mg/kg,
CCOC(=O)C1(c2ccccc2)CCN(C)CC1.Cl [MEPERIDINE HYDROCHLORIDE],,273 mg/kg,4.5 mg/kg,"ED50 [4, 16]: 4.7 mg/kg"
O=C(O)C(=O)O.Oc1cccc(C23CCCC(C2)N(CCc2ccccc2)C3)c1 (racemic),inactive,> 100 mg/kg,,
Br.CC1N(C)C2CCCC1(c1cccc(OC(=O)c3ccccc3)c1)C2 (racemic),,156 mg/kg,5.7 mg/kg,
CC1N(C)C2CCCC1(c1ccccc1)C2.Cl (racemic),,> 30 mg/kg,20 mg/kg,"ED50 [4, 16]: 20 mg/kg; Activity [5]: inactive"
C=CCN1CC[C@]23c4c5ccc(O)c4O[C@H]2C(=O)CC[C@@]3(O)[C@H]1C5.Cl [NALOXONE HYDROCHLORIDE],,,,AD50 [8]: 0.0044 mg/kg
Cl.Oc1cccc(C23CCCC(C2)N(C/C=C/c2ccccc2)C3)c1 (racemic),inactive,> 100 mg/kg,,AD50 [8]: 0.96 mg/kg
CCN1C2CCCC(c3cccc(O)c3)(C2)C1C.Cl (racemic),inactive,> 30 mg/kg,,
Br.COc1cccc(C23CCCC(C2)N(C)C3C)c1 (racemic),,25.9 mg/kg,6.1 mg/kg,
Br.COc1cccc(C23CCCC(C2)N(C)C3)c1 (racemic),,31.2 mg/kg,8.6 mg/kg,
C#CCN1CC2(c3cccc(O)c3)CCCC1C2.O=C(O)C(=O)O (racemic),inactive,> 100 mg/kg,,AD50 [8]: 1.6 mg/kg
CN1CC[C@]23c4c5ccc(O)c4O[C@H]2[C@@H](O)C=C[C@H]3[C@H]1C5.Cl [MORPHINE HYDROCHLORIDE],,,0.8 mg/kg,"ED50 [4, 16]: 1.2 mg/kg"
"CC(=O)Oc1cccc(C23CCCC(C2)N(C)C3C)c1.Cl (single isomer, unassigned; (-))",,,,LD50 [11]: 113.5 mg/kg
O=C(O)C(=O)O.c1ccc(C23CCCC(C2)N(CC2CC2)C3)cc1 (racemic),inactive,> 30 mg/kg,,inhibition in vivo at 5 mg/kg [6]: 41%
CC(=O)Oc1cccc(C23CCCC(C2)N(C)C3C)c1 (racemic),,,,Activity [13]: inactive
Br.CC1N(C)C2CCCC1(c1ccc(O)cc1)C2 (racemic),inactive,> 100 mg/kg,,
"CC(=O)Oc1cccc(C23CCCC(C2)N(C)C3C)c1 (single isomer, unassigned; (-))",inactive,,,Activity [14]: inactive; Activity [15]: inactive; Activity [3]: Active
